# GC-A act – GC-A (human) enzyme activation | HEK293 GC-A cells, cGMP TR-FRET, EC30 ANP; 0% at EC30 ANP, 100% saturating ANP | activation, % at 10 µM | hit rate 0.14% among 370,000; in the data active = activation above about 40%
# ARFGAP1 inh – inhibitors of rat ARFGAP1. Q62848. AID 651572. hit rate 0.26% among 360,000. inhibition, % at 16.5 µM. Arfgap1-stimulated ARF1 GTP hydrolysis, GDP FP detection;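 active = inhibition above a per-plate limit, mean inhibition of low control wells plus 3 SD, cut at about 25% in these data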;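 note: 0% = DMSO wells with enzyme and 100% = wells lacking Arfgap1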
# Target sequence (Q62848 1-136 limits assumed): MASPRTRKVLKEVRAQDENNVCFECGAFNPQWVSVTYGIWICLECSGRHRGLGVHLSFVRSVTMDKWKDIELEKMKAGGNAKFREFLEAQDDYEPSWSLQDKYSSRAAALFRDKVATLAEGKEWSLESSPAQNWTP
#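 Assay system: Rat Arfgap1 GAP domain (His6, aa 1-136), purified enzyme | Buffer or medium: HEPES 25 mM pH 7.5, NaCl 150 mM, MgCl2, DTT | Schedule: GTP hydrolysis reaction 2 h at 25 °C | Signal: FP of antibody-bound GDP Alexa 633 tracer, ex 620/em 688 nm | Measure: Percent inhibition of Arfgap1-stimulated GTP hydrolysis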
# GC-B act – GC-B (human) receptor activation. P20594. HEK293-GC-B cells, CNP EC30, cGMP TR-FRET; 0% at EC30 CNP, 100% saturating CNP. activation, % at 10 µM. hit rate 0.11% among 370,000;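 active = activation at 10 µM reaching about 35% in either raw or pattern-adjusted values, limit read from the data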
# ASAP1 GAP inh – inhibitors of human ASAP1 ArfGAP activity; hit rate 0.19% among 360,000; Q9ULH1; inhibition, % at 16.5 µM; ASAP1-stimulated ARF1 GTP hydrolysis, GDP FP detection; in the data active = inhibition above about 25%;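 note: 0% = vehicle with enzyme and substrate and 100% = no enzyme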
# Target sequence (Q9ULH1 325-724 limits assumed): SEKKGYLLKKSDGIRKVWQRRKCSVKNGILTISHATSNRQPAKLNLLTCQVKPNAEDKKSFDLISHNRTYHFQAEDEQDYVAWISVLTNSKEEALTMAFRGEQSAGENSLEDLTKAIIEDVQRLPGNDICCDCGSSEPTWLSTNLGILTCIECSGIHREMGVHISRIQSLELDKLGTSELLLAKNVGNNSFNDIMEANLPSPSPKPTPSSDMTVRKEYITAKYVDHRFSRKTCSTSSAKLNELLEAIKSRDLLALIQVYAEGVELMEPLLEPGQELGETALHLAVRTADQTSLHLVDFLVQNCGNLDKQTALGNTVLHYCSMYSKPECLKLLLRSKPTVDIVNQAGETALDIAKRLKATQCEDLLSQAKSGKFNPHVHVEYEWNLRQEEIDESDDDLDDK
# HCV core dimer – blocks dimerization of HCV core protein | AID 1899 | TR-FRET GST/Flag-core106 dimerization, 1536-well | inhibition, % at 5 µM | hit rate 0.33% among 300,000;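 active = inhibition above the mean of all tested compounds plus 3 SD, set per screening campaign, cut at about 45% in these data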
#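 Material: Tagged HCV core106 pair (GST and Flag) | Amount: GST-core106 13.5 nM, Flag-core106 17 nM | Medium: KF-containing HEPES buffer, pH 7.45, DTT, CHAPS, BSA | Reagent: Eu donor and XL665 acceptor anti-tag antibodies | Schedule: 4 h at 22.5 °C | Technique: Time-resolved FRET, ex 340 nm, em 617 and 671 nm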
# Fh CTSL1 inh – counter-screen for PFM18AAP inhibitors: inhibitors of F. hepatica cathepsin L1. hit rate 0.49% among 300,000. inhibition, % at 5.96 µM. recombinant F. hepatica cathepsin L1, Z-Leu-Arg-MCA fluorescence;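 active = inhibition above the mean of all tested compounds plus 3 SD, set per screening campaign, cut at about 17% in these data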;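 note: 0% = plate median of test compound wells and 100% = 1 µM Z-Phe-Ala-diazomethylketone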
# Numbers without * were called inactive; / = no result given. Hits are enriched below; roughly 1.2% of the tested compounds scored in any of these assays.
SMILES,GC-A act,ARFGAP1 inh,GC-B act,ASAP1 GAP inh,HCV core dimer,Fh CTSL1 inh
C/C(=N\NC(N)=S)c1ccc2c(c1)OCCO2,-5,3,0,0,1,4
CCN(CC)C(=O)CSc1nnc([C@@H](N)C(C)C)o1,1,-7,4,-12,2,33*
CC(C)CCCN1C(Nc2ccccc2)=NC[C@@H]1CC(C)C,-8,-4,-17,5,10,2
CCCS(=O)(=O)c1c(S(=O)(=O)CCC)c2c(C(N)=O)cccn2c1C(=O)c1ccc(F)cc1,-1,0,1,-15,-2,-1
Cc1ccc(NC2(C(N)=O)CCCC2)cc1,0,-1,-5,-6,/,/
COc1ccccc1NC(=S)N(CCc1ccc(OC)c(OC)c1)Cc1ccccn1,-6,-2,-5,3,0,18*
CCOC(=O)CNc1nc(C#N)nc(N2CCOCC2)n1,3,13,1,11,2,23*
N#Cc1ccc(-c2nc3ccc(Br)cn3c2Cc2ccccc2)cc1,29,5,35*,-1,/,/
Cc1cccc(N2CC(C(=O)Nc3nnc(SCC(=O)Nc4nccs4)s3)CC2=O)c1 (stereo not given),-3,4,2,-5,50*,2
COc1ccc(CNC(=S)Nc2cc(OC)ccc2OC)cc1,40*,-3,3,-7,-4,-4
Cc1cccc(Nc2nc3c(S(=O)(=O)c4ccccc4)nnn3c3ccccc23)c1,36,-2,42*,0,-8,-1
O=C(O)c1cccc(C(=O)Cc2ccccc2)c1,-2,-4,-1,-16,-7,-1
CC(C)CC(NC(=O)c1ccc(Cl)cc1)C(=O)OCC(=O)c1ccc2c(c1)NC(=O)CO2 (stereo not given),-1,-8,1,1,4,25*
CCOC(=O)NNc1ccc2nonc2c1[N+](=O)[O-],/,/,/,/,11,24*
O=C(CCSC1=NCCCN1)c1ccc(F)cc1,78*,8,-1,-11,/,/
COc1ccc(S(=O)(=O)Nc2ccc3c(c2)C(=O)N([C@H](C)CO)C[C@H](C)[C@@H](CN(C)C(=O)Nc2ccc(F)cc2)OCCCC[C@H](C)O3)cc1,1,10,0,3,/,/
Cc1ccc(S(=O)(=O)NC(=O)C2(C)CCN2C(=O)Cc2ccc(C(C)(C)C)cc2)nc1 (stereo not given),2,4,0,5,/,/
CCOC(=O)COn1c(=O)c(-c2ccc(C)cc2)[n+]([O-])c2ccccc21,-2,3,-1,11,-17,20*
O=C(Nc1ccc(F)cc1)c1nc(S(=O)(=O)Cc2ccccc2)ncc1Cl,42*,-6,14,6,2,0
Cc1ccc(C)c(NC(=O)CSc2nnc([C@@H](N)Cc3ccccc3)o2)c1,-1,-2,10,-3,-4,18*
O=C(Nc1ccc(-n2nncc2-c2ccco2)cc1)c1cc2ccccc2oc1=O,/,/,/,/,77*,4
CCOC(=O)c1sc(NC(=S)NC(=O)C2CCCC2)cc1C,-6,3,7,13,46*,-1
CC1CC1C(=O)Nc1nc(-c2cccs2)c(-c2cccs2)s1 (stereo not given),-1,1,-4,10,50*,1
COc1ccc(CCN(C)Cc2ccc(OC)c(OCc3ccccc3)c2)cc1OC,-2,/,-3,/,1,2
CC1(C(=O)NCc2ccccc2)CN(S(C)(=O)=O)CC(=O)N1Cc1ccco1 (stereo not given),3,3,1,-10,/,/
SMILES,GC-A act,ARFGAP1 inh,GC-B act,ASAP1 GAP inh,HCV core dimer,Fh CTSL1 inh
CCCCC/C=C\C/C=C\C/C=C\CCCCC(=O)O,3,-3,-1,7,18,34*
CC1CCN(CCC(=O)Nc2ccc(Br)cc2)CC1,4,-1,-1,6,6,-2
O=C(CNC(=O)c1ccccc1)OC(C(=O)Nc1cc(C(F)(F)F)ccc1Cl)c1ccccc1 (stereo not given),-8,5,-13,-2,-2,28*
CCC(=O)NNC(=S)NC(=O)c1ccc(C)cc1,5,-8,5,7,1,1
COc1ccc(/C=C2\Sc3ccc(C(=O)NC4CC4)cc3N(C)C2=O)cc1OC,30,17,39*,-2,-5,0
O=C(COC(=O)Cc1ccc(S(=O)(=O)N2CCCCC2)s1)Nc1ccc2c(c1)OCO2,0,7,2,5,63*,-1
O=C(N/N=C/c1ccccc1)c1cc(-c2ccc3c(c2)OCO3)n[nH]1,7,6,10,-1,0,7
COc1ccc(-c2ccc(SCC(=O)c3cccs3)nn2)cc1OC,2,8,0,-5,-1,2
O=C(Nc1c2c(nn1-c1ccc(F)cc1)CS(=O)C2)c1ccco1 (stereo not given),2,13,2,9,-2,0
Cc1cc(/C=N/NC(=O)Cn2c3ccccc3c(=O)c3ccccc32)c(C)n1-c1ccc(Cl)cc1,-6,3,-1,-2,/,/
Cc1cc(=O)oc2cc(OCC(=O)c3ccc4c(c3)NC(=O)CO4)ccc12,-6,10,-5,19,63*,-1
COc1ccc(/C=C(/NC(=O)c2ccccc2)C(=O)N2CCOCC2)cc1OC,7,-10,3,2,-21,19*
CCOc1ccc2nc(NC(=O)CSc3nc4c(c(=O)n(C)c(=O)n4C)n3C(C)C)sc2c1,6,13,6,16,-3,1
O=C(Nc1nnc(C2CC2)s1)C1Cc2ccccc2CN1C(=O)c1ccco1 (stereo not given),-1,-5,-1,-24,54*,0
CC1(c2nnc(Cc3ccccc3)o2)CC(c2ccc(Cl)cc2)=NO1 (stereo not given),0,-18,2,-2,-1,-2
CCS(=O)(=O)c1ncc(Cl)c(C(=O)Nc2ccc(S(=O)(=O)N(C)c3ccccc3)cc2)n1,62*,11,41*,4,2,3
CCN=C1NN=C(c2cc(C)n(Cc3ccco3)c2C)CS1,0,5,4,4,48*,1
COC(C[C@H]1O[C@@H]1C(=O)[C@H](C)OCc1ccccc1)OC,2,-9,5,-2,-2,74*
CN(C(=O)CSc1nnc(-c2ccncc2)n1Cc1ccccc1)C1CCS(=O)(=O)C1 (stereo not given),/,/,/,/,-4,-1
O=C(CC1SC(=Nc2ccc(O)cc2)NC1=O)Nc1ccccc1 (stereo not given),/,/,/,/,3,-2
CCCCn1c(SCC(=O)Nc2ccc(NC(C)=O)cc2)nc2ccccc2c1=O,0,4,-7,9,-12,0
O=C(CCS(=O)(=O)c1ccccc1)NNC(=O)CSc1ccccc1F,-2,11,2,-8,/,/
